Legend:
[1] = system: Triticum aestivum; assay: Increase in CAT isoforms activity in roots of Triticum aestivum cv. Ning 13 (wheat) seedlings grown on soils containing compound at 2 to 5 mg/kg for 10 days by PAGE method assay relative to untreated control; assay type: ADME, organism-based; design: dose 2-5 mg/kg; conditions: in vivo, 240 h
Procedure, shortened: (§1)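 Native PAGE, 5% stacking/10% separating gel, run at 4 °C (10 mA, then 15 mA), of tissue extracts from seedlings grown 10 days in soil at 0, 2, 3.5, 5, 10, 20 mg/kg. CAT bands: gel soaked in water 15 min, then 0.03% H2O2 25 min, washed, stained with 1% potassium ferricyanide plus 1% ferric chloride.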

[2] = system: Triticum aestivum; assay: Reduction in CAT isoforms activity in leaves of Triticum aestivum cv. Ning 13 (wheat) seedlings grown on soils containing compound at 2 to 20 mg/kg for 10 days by PAGE method assay relative to untreated control; assay type: ADME, organism-based; design: dose 2-20 mg/kg; conditions: in vivo, 240 h; procedure, shortened: as §1
[3] = system: Triticum aestivum; assay: Reduction in CAT activity in leaves of Triticum aestivum cv. Ning 13 (wheat) seedlings grown on soils containing compound at 2 to 20 mg/kg for 10 days by H2O2 consumption assay relative to untreated control; assay type: ADME, organism-based; design: dose 2-20 mg/kg; conditions: in vivo, 240 h
[4] = system: Triticum aestivum; assay: Reduction in CAT isoforms activity in roots of Triticum aestivum cv. Ning 13 (wheat) seedlings grown on soils containing compound at 10 to 20 mg/kg for 10 days by PAGE method assay relative to untreated control; assay type: ADME, organism-based; design: dose 10-20 mg/kg; conditions: in vivo, 240 h; procedure, shortened: as §1
[5] = system: Triticum aestivum; assay: Increase in POD activity in leaves of Triticum aestivum cv. Ning 13 (wheat) seedlings grown on soils containing compound at 5 to 10 mg/kg for 10 days by guaiacol oxidation relative to untreated control; assay type: ADME, organism-based; design: dose 5-10 mg/kg; conditions: in vivo, 240 h
Procedure, shortened: (§2)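 Crude leaf or root extract (Tris-HCl pH 7.8, EDTA, PVP; 15000g) from seedlings grown 10 days in soil with 0–20 mg/kg herbicide. Guaiacol oxidation read at 470 nm for 1 min in 100 mM potassium phosphate pH 7.0, 20 mM guaiacol, 10 mM H2O2. Mean ± SD, n = 3.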

[6] = system: Triticum aestivum; assay: Toxicity in Triticum aestivum cv. Ning 13 (wheat) seedlings assessed as inhibition of shoot growth measured as dry weight grown on soils containing compound at 2 to 20 mg/kg for 10 days; assay type: organism-based; design: dose 2-20 mg/kg; conditions: in vivo, 240 h
Procedure, shortened: (§3)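 Surface-sterilized seeds germinated 8 h at 25 °C, then grown 10 days (third leaf) in soil at 0, 2, 3.5, 5, 10, 20 mg/kg, watered to 60–70% water content, 12 h photoperiod, 300 µmol photons m-2 s-1, 25/20 °C. Elongation measured; dry mass after 70 °C for 72 h. Mean ± SD, n = 3.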

[7] = system: Triticum aestivum; assay: Increase in POD activity in roots of Triticum aestivum cv. Ning 13 (wheat) seedlings grown on soils containing compound at 5 to 10 mg/kg for 10 days by guaiacol oxidation relative to untreated control; assay type: ADME, organism-based; design: dose 5-10 mg/kg; conditions: in vivo, 240 h; procedure, shortened: as §2
[8] = system: Triticum aestivum; assay: Reduction in APX activity in roots of Triticum aestivum cv. Ning 13 (wheat) seedlings grown on soils containing compound at 20 mg/kg for 10 days relative to untreated control; assay type: ADME, organism-based; design: dose 20 mg/kg; conditions: in vivo, 240 h
[9] = system: Triticum aestivum; assay: Increase in SOD activity in shoots of Triticum aestivum cv. Ning 13 (wheat) seedlings grown on soils containing compound at 2 to 10 mg/kg for 10 days by PAGE method assay relative to untreated control; assay type: ADME, organism-based; design: dose 2-10 mg/kg; conditions: in vivo, 240 h
[10] = system: Triticum aestivum; assay: Reduction in APX activity in leaves of Triticum aestivum cv. Ning 13 (wheat) seedlings grown on soils containing compound at 20 mg/kg for 10 days relative to untreated control; assay type: ADME, organism-based; design: dose 20 mg/kg; conditions: in vivo, 240 h
[11] = system: Triticum aestivum; assay: Increase in APX activity in roots of Triticum aestivum cv. Ning 13 (wheat) seedlings grown on soils containing compound at 5 to 10 mg/kg for 10 days relative to untreated control; assay type: ADME, organism-based; design: dose 5-10 mg/kg; conditions: in vivo, 240 h
[12] = system: Triticum aestivum; assay: Induction of changes in GST activity in leaves of Triticum aestivum cv. Ning 13 (wheat) seedlings grown on soils containing compound at 2 to 20 mg/kg for 10 days by CDNB dye based assay relative to untreated control; assay type: organism-based; design: dose 2-20 mg/kg; conditions: in vivo, 240 h
[13] = system: Triticum aestivum; assay: Reduction in CAT activity in roots of Triticum aestivum cv. Ning 13 (wheat) seedlings grown on soils containing compound at 10 to 20 mg/kg for 10 days by H2O2 consumption assay relative to untreated control; assay type: ADME, organism-based; design: dose 10-20 mg/kg; conditions: in vivo, 240 h
[14] = system: Triticum aestivum; assay: Induction of lipid peroxidation in Triticum aestivum cv. Ning 13 (wheat) seedlings assessed as increase in TBARS level in leaves grown on soils containing compound for 10 days relative to untreated control; assay type: organism-based; conditions: in vivo, 240 h
Procedure, shortened: (§4)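 Seedlings grown 10 days in soil at 0–20 mg/kg. Frozen tissue (0.5 g) ground in 0.1% TCA, spun; supernatant heated 30 min in boiling water with 0.5% TBA in 20% TCA. A532 minus A600 read; TBARS calculated with ε 155 mM-1 cm-1. Mean ± SD, n = 3.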

[15] = system: Triticum aestivum; assay: Increase in CAT activity in roots of Triticum aestivum cv. Ning 13 (wheat) seedlings grown on soils containing compound at 2 to 5 mg/kg for 10 days by H2O2 consumption assay relative to untreated control; assay type: ADME, organism-based; design: dose 2-5 mg/kg; conditions: in vivo, 240 h
[16] = system: Triticum aestivum; assay: Induction of lipid peroxidation in Triticum aestivum cv. Ning 13 (wheat) seedlings assessed as increase in TBARS level in leaves grown on soils containing compound at 10 mg/kg for 10 days relative to untreated control; assay type: organism-based; design: dose 10 mg/kg; conditions: in vivo, 240 h
Procedure, shortened: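 Wheat seeds surface-sterilized (5% hypochlorite, 10 min), germinated 8 h at 25 °C, sown in sieved field soil spiked with herbicide (0–20 mg/kg), watered to 60–70% water content, grown 10 days (12 h photoperiod, 25/20 °C). Fresh leaf (0.5 g) ground in 0.1% TCA, supernatant boiled 30 min with 0.5% TBA in 20% TCA; A532 minus A600, ε 155 mM-1 cm-1; n=3.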

[17] = system: Triticum aestivum; assay: Increase in POD isoforms 1 to 5 activity in roots of Triticum aestivum cv. Ning 13 (wheat) seedlings grown on soils containing compound at 3.5 to 10 mg/kg for 10 days by PAGE method assay relative to untreated control; assay type: ADME, organism-based; design: dose 3.5-10 mg/kg; conditions: in vivo, 240 h
[18] = system: Triticum aestivum; assay: Toxicity in Triticum aestivum cv. Ning 13 (wheat) seedlings assessed as reduction in shoot elongation grown on soils containing compound at 20 mg/kg for 10 days relative to untreated control; assay type: organism-based; design: dose 20 mg/kg; scale not given: the % may be the effect or the level left; conditions: in vivo, 240 h; procedure, shortened: as §3
[19] = system: Triticum aestivum; assay: Reduction in POD activity in roots of Triticum aestivum cv. Ning 13 (wheat) seedlings grown on soils containing compound at 20 mg/kg for 10 days by guaiacol oxidation relative to untreated control; assay type: ADME, organism-based; design: dose 20 mg/kg; conditions: in vivo, 240 h; procedure, shortened: as §2
[20] = system: Triticum aestivum; assay: Toxicity in Triticum aestivum cv. Ning 13 (wheat) seedlings assessed as reduction in root length grown on soils containing compound at 20 mg/kg for 10 days relative to untreated control; assay type: organism-based; design: dose 20 mg/kg; scale not given: the % may be the effect or the level left; conditions: in vivo, 240 h; procedure, shortened: as §3
[21] = system: Triticum aestivum; assay: Reduction in POD activity in leaves of Triticum aestivum cv. Ning 13 (wheat) seedlings grown on soils containing compound at 20 mg/kg for 10 days by guaiacol oxidation relative to untreated control; assay type: ADME, organism-based; design: dose 20 mg/kg; conditions: in vivo, 240 h; procedure, shortened: as §2
[22] = system: Triticum aestivum; assay: Increase in SOD activity in roots of Triticum aestivum cv. Ning 13 (wheat) seedings grown on soils containing compound at 2 to 10 mg/kg for 10 days by PAGE method assay relative to untreated control; assay type: ADME, organism-based; design: dose 2-10 mg/kg; conditions: in vivo, 240 h
[23] = system: Triticum aestivum; assay: Reduction in SOD activity in roots of Triticum aestivum cv. Ning 13 (wheat) seedlings grown on soils containing compound at 10 to 20 mg/kg for 10 days by PAGE method assay relative to untreated control; assay type: ADME, organism-based; design: dose 10-20 mg/kg; conditions: in vivo, 240 h
[24] = system: Triticum aestivum; assay: Reduction in SOD activity in shoots of Triticum aestivum cv. Ning 13 (wheat) seedlings grown on soils containing compound at 10 to 20 mg/kg for 10 days by PAGE method assay relative to untreated control; assay type: ADME, organism-based; design: dose 10-20 mg/kg; conditions: in vivo, 240 h
[25] = system: Triticum aestivum; assay: Induction of lipid peroxidation in Triticum aestivum cv. Ning 13 (wheat) seedlings assessed as increase in TBARS level in roots grown on soils containing compound at 2 to 20 mg/kg for 10 days relative to untreated control; assay type: organism-based; design: dose 2-20 mg/kg; conditions: in vivo, 240 h; procedure, shortened: as §4
[26] = system: Triticum aestivum; assay: Reduction in SOD activity in roots of Triticum aestivum cv. Ning 13 (wheat) seedlings grown on soils containing compound at 10 to 20 mg/kg for 10 days by NBT dye reduction assay relative to untreated control; assay type: ADME, organism-based; design: dose 10-20 mg/kg; conditions: in vivo, 240 h
Procedure, shortened: (§5)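 Root crude extract from 10-day seedlings in soil at 0–20 mg/kg. Inhibition of NBT photoreduction in 50 mM phosphate pH 7.8 with 10 mM methionine and riboflavin, read at 560 nm. One unit inhibits NBT photoreduction to formazan by 50%. Mean ± SD, n = 3.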

[27] = system: Triticum aestivum; assay: Increase in APX activity in leaves of Triticum aestivum cv. Ning 13 (wheat) seedlings grown on soils containing compound at 5 to 10 mg/kg for 10 days relative to untreated control; assay type: ADME, organism-based; design: dose 5-10 mg/kg; conditions: in vivo, 240 h
[28] = Solubility in water at 20 degC; assay type: physicochemical
[29] = system: Triticum aestivum; assay: Toxicity in Triticum aestivum cv. Ning 13 (wheat) seedlings assessed as reduction in chlorophyll content in leaves grown on soils containing compound at 2 mg/kg for 10 days relative to untreated control; assay type: organism-based; design: dose 2 mg/kg; scale not given: the % may be the effect or the level left; conditions: in vivo, 240 h
Procedure, shortened: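 Fresh leaf (0.1 g) from 10-day seedlings in spiked soil extracted in 80% acetone (pH 7.8, phosphate), spun 500g 10 min. Total chlorophyll calculated spectrophotometrically. Mean ± SD, n = 3.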

[30] = system: Triticum aestivum; assay: Increase in SOD activity in roots of Triticum aestivum cv. Ning 13 (wheat) seedlings grown on soils containing compound at 2 to 10 mg/kg for 10 days by NBT dye reduction assay relative to untreated control; assay type: ADME, organism-based; design: dose 2-10 mg/kg; conditions: in vivo, 240 h; procedure, shortened: as §5
[31] = system: Triticum aestivum; assay: Induction of changes in GST activity in roots of Triticum aestivum cv. Ning 13 (wheat) seedlings grown on soils containing compound at 2 to 20 mg/kg for 10 days by CDNB dye based assay relative to untreated control; assay type: organism-based; design: dose 2-20 mg/kg; conditions: in vivo, 240 h
Procedure, shortened: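 Tissue extract from 10-day seedlings in soil with 0–20 mg/kg. Reaction: 100 mM potassium phosphate pH 7, 1 mM GSH, 1 mM CDNB (final; added last to start). Absorbance increase at 340 nm tracked over 15 min. Mean ± SD, n = 3.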

CC(C)c1ccc(NC(=O)N(C)C)cc1 [ISOPROTURON]
> 2: fold change (FC) [16]
Toxic: Activity [1] | Activity [4] | Activity [5] | Activity [6] | Activity [7] | Activity [8] | Activity [9] | Activity [10] | Activity [11] | Activity [12] | Activity [13] | Activity [15] | Activity [17] | Activity [19] | Activity [21] | Activity [22] | Activity [23] | Activity [24] | Activity [26] | Activity [27] | Activity [31]
55 µg/mL: solubility [28]
44%: Activity [20]
32%: Activity [18]
Non-toxic: Activity [25]
Dose-dependent effect: Activity [2] | Activity [3] | Activity [14] | Activity [30]
11%: Activity [29]

From ChEMBL document CHEMBL3045798, “Toxic reactivity of wheat (Triticum aestivum) plants to herbicide isoproturon” (J Agric Food Chem, 2008)
